This note sets out measurements from ChEMBL document CHEMBL1139901, “Synthesis of new plant growth regulator: N-(fatty acid) O-aryloxyacetyl ethanolamine” (Bioorg Med Chem Lett, 2007).

One data set relates to Triticum aestivum. Kind of data set: Stimulation of coleoptiles growth in common wheat after 18 to 20 hrs. It is filed as functional. Further details: concentration or dose not given beside the values. In short, it runs like this:
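Wheat coleoptile tips (5 mm) were soaked in distilled water for 1 h to remove endogenous hormone, then cut into 10 segments. Compound in DMF was dried onto 6-cm filter paper and placed in 0.01 mol/L phosphoric acid–citric acid buffer (pH 5) with 2% sucrose, giving 10 mg/L. Ten segments were cultured at 25 °C in the dark for 18–20 h. Length was compared with untreated segments; two replicates.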

The next data set concerns Cucumis sativus. The data set is described as follows: Stimulation of cytyledon expansion in cucumber after 3 days. Format: functional. Details: concentration or dose not given beside the values. In short, it runs like this:
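Soaked cucumber seeds were germinated on 0.7% agar for 3 days in the dark at 26 °C, and cotyledons of similar size were selected. Compound in DMF was dried onto 6-cm filter paper, then distilled water was added to give 10 mg/L. Ten cotyledons were cultured per dish under light (300 Lux, 26 °C). Percent increase was taken over the no-regulator control.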

A further data set concerns Brassica napus. Kind of data set: Stimulation of hypocotyls elongation in rape after 3 days. Format: functional. Details: concentration or dose not given beside the values. In short, it runs like this:
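Rape seeds were cultured at 25 °C in the dark. Hypocotyl length was measured after 3 days and compared with seeds treated with distilled water; two replicates.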

Data set [1] can be described thus: Solubility in ethanol. Format: physicochemical.
Data set [2] in a line: Solubility in ethyl acetate solution. It is filed as physicochemical.
The nature of data set [3]: Solubility in chloroform. It is filed as physicochemical.

`CCCCCCCCCCCC(=O)NCCOC(=O)COc1ccc(Cl)cc1`: the Activity in the data set with Triticum aestivum turned out to be 16%; in the data set on Cucumis sativus, 2.9%; in the data set with Brassica napus, 71.8%.
For `CCCCCCCCCCCCCCCC(=O)NCCOC(=O)COc1ccc(Cl)cc1Cl`, in that order: 17%, 3.5% and 67.3%.
As to `CCCCCCCCCCCCCCCCCC(=O)NCCOC(=O)COc1cccc(OC)c1`, the Solubility in data set [1] stood at 1.99 g; in data set [2] it was 2.67 g; in data set [3], 7.76 g. Further, the figures for the Activity with Triticum aestivum, with Cucumis sativus and in the data set with Brassica napus were 5%, -0.1% and -1.4%, respectively.
Take `CCCCCCCCCCCC(=O)NCCOC(=O)COc1ccc(Cl)cc1Cl`: the figures for the Solubility in data set [1], in data set [2] and in data set [3] were 10.42 g, 11 g and 15.1 g, respectively. Moreover, the figures for the Activity in the data set on Triticum aestivum, with Cucumis sativus and with Brassica napus were 17.9%, 4% and 69%, respectively.
Regarding `CCCCCCCCCCCCCC(=O)NCCOC(=O)COc1ccc(Cl)cc1Cl`, the Activity was 8.9% in the data set with Triticum aestivum, -0.1% in the data set with Cucumis sativus and 68.1% in the data set on Brassica napus.
On the same counts, the results for `CCCCCCCCCCCCCCCCCC(=O)NCCOC(=O)COc1ccc(C)cc1` are 3.3%, 9.8% and 38.7%.
On the same counts, the results for `CCCCCCCCCCCC(=O)NCCOC(=O)COc1ccc(C)cc1` are 4.1%, 5.9% and 54.9%.
Consider `CCCCCCCCCCCCCCCCCC(=O)NCCO` [N-(2-HYDROXYETHYL)STEARAMIDE], for which the Solubility in data set [1] came to 0.34 g; in data set [2], 0.03 g; in data set [3] it was 0.16 g. Further, the Activity amounted to 2.1% in the data set on Triticum aestivum, 6.2% in the data set with Cucumis sativus and 35.3% in the data set with Brassica napus.
For the compound `CCCCCCCCCCCCCCCCCC(=O)NCCOC(=O)COc1ccc(Cl)cc1Cl`, the Solubility is 1.03 g in data set [1], 3.54 g in data set [2] and 10.22 g in data set [3]. Also, the Activity in the data set on Triticum aestivum worked out at 7.5%; with Cucumis sativus, 0.7%; in the data set on Brassica napus, 73.8%.
For `CCCCCCCCCCCCCCCCCC(=O)NCCOC(=O)COc1ccc(Cl)cc1`, the Solubility stood at 1.88 g in data set [1], 1.54 g in data set [2] and 4.37 g in data set [3]. Moreover, the Activity in the data set with Triticum aestivum is 5%; in the data set on Cucumis sativus, 6.3%; with Brassica napus it was 71.8%.
`CCCCCCCCCCCCCCCCCC(=O)NCCOC(=O)COc1ccccc1C`: the results for the Solubility in data set [1], in data set [2] and in data set [3] were 3.08 g, 8.27 g and 53.97 g, respectively. Moreover, the values for the Activity in the data set on Triticum aestivum, with Cucumis sativus and with Brassica napus were 0.7%, 5.7% and 57%, respectively.
On to `CCCCCCCCCCCC(=O)NCCO`, for which the Solubility is recorded as 9.14 g in data set [1], 0.38 g in data set [2] and 1.76 g in data set [3].
As for `O=C(O)COc1ccc(Cl)cc1Cl` [2,4-DICHLOROPHENOXYACETIC ACID], the Activity with Triticum aestivum stood at 28.3%; with Cucumis sativus, 0.8%; with Brassica napus it was 65.7%.
